Laboratory results from ChEMBL document CHEMBL3580583, “17-Norpimaranes and (9βH)-17-Norpimaranes from the Tuber of Icacina trichantha” (J Nat Prod, 2015).

Experiments:
Format in all cases: functional, cell-based
[1] = tested on: OVCAR-3; test: Cytotoxicity against human OVCAR3 cells assessed as cell viability after 72 hrs by commercial absorbance assay; conditions: OVCAR-3, 72 h
Outline: (§1)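 Cells from ATCC grown at 37°C, 5% CO₂ in RPMI 1640 with 10% FBS, penicillin 100 units/mL and streptomycin 100 µg/mL. Log-phase cells were trypsinized, washed twice, seeded at 5,000/well and incubated overnight. Samples in DMSO were added at 20, 4, 0.8, 0.16 and 0.032 µM (0.5% DMSO) for 72 h at 37°C. Viability was read by CellTiter 96 AQueous One absorbance; IC₅₀ relative to DMSO control.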

[2] = tested on: MDA-MB-231; test: Cytotoxicity against human MDA-MB-231 cells assessed as cell viability after 72 hrs by commercial absorbance assay; conditions: MDA-MB-231, 72 h; outline: as §1
[3] = tested on: MDA-MB-435; test: Cytotoxicity against human MDA-MB-435 cells assessed as cell viability after 72 hrs by commercial absorbance assay; conditions: MDA-MB-435, 72 h; outline: as §1

| Structure (SMILES) | IC50 [1] | IC50 [2] | IC50 [3] |
| --- | --- | --- | --- |
| C[C@@]12CC[C@@H]3C(=C[C@H]4OC(=O)[C@]5(C)[C@H]4[C@]34CCC5(O)OC4)[C@]1(O)OC[C@H]2O | 7.55 µM | 7.3 µM | 1.25 µM |
| C[C@@]12CC[C@@H]3C(=C[C@H]4OC(=O)[C@]5(C)[C@H]4[C@]34CCC5(O)OC4)[C@@H]1OC[C@H]2O | 4.12 µM | 3.74 µM | 1.65 µM |
| C[C@]12C(=O)O[C@@H]3C[C@H]4C5=C(CC[C@H]4[C@@]4(CCC1(O)OC4)[C@@H]32)C(=O)CO5 | 1.05 µM | 0.67 µM | 0.66 µM |
| C[C@]12C(=O)O[C@@H]3C[C@H]4c5occc5C(=O)C[C@H]4[C@@]4(COC1(O)C[C@@H]4O)[C@@H]32 | 18.7 µM | 10.8 µM | 6.44 µM |
| C[C@]12C(=O)O[C@@H]3Cc4c(ccc5ccoc45)C4(CCC1(O)OC4)[C@@H]32 (stereo partly specified) | 17.8 µM | > 20 µM | > 20 µM |
| COc1cc2c(c3occc13)C[C@H]1OC(=O)[C@]3(C)[C@H]1C21CCC3(O)OC1 (stereo partly specified) | > 20 µM | > 20 µM | > 20 µM |
| COc1cc2c(c3occc13)C[C@H]1OC(=O)[C@]3(C)[C@H]1[C@@]21CO[C@](O)(C1)[C@@H]3O | > 20 µM | > 20 µM | > 20 µM |
| COc1cc2c(c3occc13)C[C@H]1OC(=O)[C@]3(C)[C@H]1[C@@]21CO[C@](O)(C1)[C@H]3O | > 20 µM | > 20 µM | > 20 µM |
| C[C@]12C(=O)O[C@@H]3C[C@H]4c5occc5C(=O)C[C@H]4C4(CCC1(O)OC4)[C@@H]32 (stereo partly specified) | > 20 µM | > 20 µM | > 20 µM |
| C[C@]12C(=O)O[C@@H]3C[C@@]4(O)c5occc5C(=O)C[C@H]4C4(CCC1(O)OC4)[C@@H]32 (stereo partly specified) | 10.5 µM | 8.94 µM | 6.16 µM |
| C[C@]12C(=O)O[C@@H]3C[C@@H]4[C@@H](CCC5=CC(=O)O[C@@H]54)C4(CCC1(O)OC4)[C@@H]32 (stereo partly specified) | > 20 µM | > 20 µM | > 20 µM |
| CC[C@]1(O)C[C@@H]2CN(CCc3c([nH]c4ccccc34)[C@@](C(=O)OC)(c3cc4c(cc3OC)N(C)[C@H]3[C@@](O)(C(=O)OC)[C@H](OC(C)=O)[C@]5(CC)C=CCN6CC[C@]43[C@@H]65)C2)C1 [VINBLASTINE] | 0.00182 µM | 0.00878 µM | 0.00049 µM |
